# Shown are actives, neighbours in structure and some others; about 2.3% of the full set was active somewhere.
# Bim-Mcl-1: inhibitors of Bim-Mcl-1 interaction, human. 190,000 tested, 0.1% active. inhibition, % at 10 µM. Bead-based flow cytometry, Bim peptide-Mcl-1 binding. AID 1009; in the data active = inhibition above about 40%
# Target sequence (Q07820 whole entry, looked up): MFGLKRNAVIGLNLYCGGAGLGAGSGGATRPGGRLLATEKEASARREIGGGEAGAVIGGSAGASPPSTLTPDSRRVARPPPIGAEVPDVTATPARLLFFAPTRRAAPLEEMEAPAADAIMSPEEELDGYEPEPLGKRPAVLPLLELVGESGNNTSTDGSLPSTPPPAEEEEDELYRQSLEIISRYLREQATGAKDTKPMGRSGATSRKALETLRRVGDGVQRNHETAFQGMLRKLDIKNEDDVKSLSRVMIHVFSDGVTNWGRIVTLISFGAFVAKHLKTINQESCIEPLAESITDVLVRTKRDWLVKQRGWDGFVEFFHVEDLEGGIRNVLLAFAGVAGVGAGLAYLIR
# T cell HTS: modulates CD8 T cell binding to vesicles; AID 2052; 2C CD8+ T cell-vesicle binding, flow cytometry; hits give low values; response (vesicle binding), % at 7 µM; 330,000 tested, 0.068% active;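 active = response, share of CD8 T cells binding vesicles, and their 90th percentile fluorescence all below set limits, cut at about 80% in these data, passing the limit was not always enough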;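 note: values below 100% mean blocked vesicle binding to the CD8+ T cells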
#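 System: murine 2C transgenic CD8+ T lymphocytes; also added: QL9-loaded Drosophila micro-vesicles; times: binding 1.5 h at 37 °C; measured by: flow cytometry, PE anti-B7-1 (FL2) versus Alexa647 anti-CD8 (FL8), PFA-fixed; control set: Peptide-free naked vesicles (low) and QL9 vesicles with 0.7% DMSO vehicle (high)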
# MCL1 BIM primary: disrupts human MCL1 binding to BIM-BH3 peptide; GST-MCL1 / FITC-Bim-BH3 fluorescence polarization; inhibition, % at 10.9 µM; 320,000 tested, 0.68% active; AID 2057; Q07820;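 active = inhibition above the mean inhibition of all tested compounds plus 3 SD, set per campaign, cut at about 40% in these data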;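 note: higher means more loss of mP so more displacement of Bim peptide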
# Mcl1 Bid PPI: disrupts binding of human Mcl-1 to Bid peptide; 220,000 tested, 0.97% active; Q07820; inhibition, % at 21.7 µM; TR-FRET Mcl-1/Bid-Dy647 peptide binding, 1536-well;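 active = compounds that cut the binding signal by more than half at the single screening dose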;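 note: His-tagged Mcl-1 with europium anti-His antibody binding Bid BH3 peptide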
# Mcl1 Noxa PPI: disrupts binding of human Mcl-1 to Noxa peptide; TR-FRET Mcl-1/Noxa peptide binding, 2 h; inhibition, % at 21.7 µM; 220,000 tested, 1.5% active;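 active = compounds that cut the protein-peptide binding signal by more than 50% relative to plate controls in a single-dose test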;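 note: His-tagged Mcl-1 with rhodamine Noxa BH3 peptide and terbium anti-His antibody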
# DSG3 Ab inh: blocks pemphigus antibody binding to human desmoglein-3. P32926. DSG3-coupled beads, scFv-anti-DSG3-GFP binding, flow cytometry; hits give low values. binding (percent of control), % at 10 µM. 310,000 tested, 0.48% active. AID 588358;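 active = binding more than 3 SD below its plate's average and above zero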;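 note: hits lower antibody fragment binding to DSG3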
# Bcl-xL conf: Bcl-xL (human) inhibition, MCL1 counter-screen confirmation | shares compounds with MCL1 BIM primary | GST-Bcl-xL / FITC-Bim BH3 peptide FP binding | inhibition, % at 10.9 µM | 1,700 tested, 54% active | AID 2166;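 active = inhibition above a cutoff equal to the mean inhibition of all tested compounds plus 3 SD, cut at about 30% in these data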
# Target sequence (Q07817 whole entry, looked up): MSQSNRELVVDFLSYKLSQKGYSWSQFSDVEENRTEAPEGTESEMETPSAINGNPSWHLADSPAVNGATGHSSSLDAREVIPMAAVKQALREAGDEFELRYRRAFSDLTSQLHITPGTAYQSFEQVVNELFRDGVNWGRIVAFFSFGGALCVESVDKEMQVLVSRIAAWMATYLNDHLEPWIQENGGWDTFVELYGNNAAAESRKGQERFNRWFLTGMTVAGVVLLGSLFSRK
# MCL1 inh confirm: confirmation of human MCL1 and BIM-BH3 interaction inhibitors. shares compounds with MCL1 BIM primary. GST-MCL1 / FITC-Bim-BH3 fluorescence polarization. inhibition, % at 10.9 µM. 1,700 tested, 61% active. AID 2168;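 active = inhibition above the average of all tested compounds plus 3 SD, cut at about 40% in these data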
# Numbers stand for hits; 0 = inactive; - = not tested or not shown; + = active, no number.
SMILES,Bim-Mcl-1,T cell HTS,MCL1 BIM primary,Mcl1 Bid PPI,Mcl1 Noxa PPI,DSG3 Ab inh,Bcl-xL conf,MCL1 inh confirm
CCc1ccccc1NC(=O)CN1CCN(CC(=O)Nc2cc(C)ccc2OC)CC1,-,0,0,-,-,-,-,-
C/C(N)=C(/C#N)C(=O)CSc1nnc(Nc2cccc(C)c2)s1,0,0,40,0,0,0,0,41
Oc1[nH]c(=S)sc1C=C1N=c2ccccc2=N1,-,0,0,0,0,0,-,-
CCOC(=O)C(Cc1ccccc1)NC(=O)CCc1c(C)nc2ncnn2c1C (stereo not given),0,0,0,0,0,-,-,-
Cn1c2ccccc2c(=O)c2c(=O)n(-c3ccccc3)c(C3CCCCC3)nc21,0,0,0,0,0,0,-,-
Cn1c2ccc(F)cc2c2nc3ccccc3nc21,-,0,0,-,-,0,-,-
CCOC(=O)CCCCCC(=O)Nc1ccc2c(c1)C(=O)N([C@@H](C)CO)C[C@H](C)[C@H](CN(C)C(=O)Nc1ccc(F)cc1)OCCCC[C@H](C)O2,-,-,-,-,-,0,-,-
COc1cccc(-c2ccc(NC(=O)C3CCCN(Cc4cnn(C(C)C)c4)C3)cc2)c1 (stereo not given),-,0,0,-,-,0,-,-
C=CCn1c(CC#N)nnc1N1CCOCC1,0,0,65.1,0,0,0,0,0
CCOc1ccc2nc3cc(NCc4ccc(OC)cc4)ccc3c(N)c2c1,-,0,+,-,-,-,139.4,166.1
Cc1ccc2c(c1)c(=O)c1c3n2CCN(C(=O)CCl)C3CC1 (stereo not given),0,0,55,0,0,0,30,44
C[C@H]1CN([C@@H](C)CO)C(=O)CCCn2cc(nn2)CO[C@@H]1CN(C)C(=O)Nc1ccc(C(F)(F)F)cc1,-,-,-,-,-,0,-,-
CCOC(OCC)c1nc(N)[nH]c(=O)c1CCCCc1ccccc1,-,-,-,-,-,0,-,-
CCOc1ccc(N=C2NC(=O)S/C2=C\c2ccc(N(C)C)cc2)cc1,0,0,80,0,0,-,96,113
COc1ccc(CCC(=O)N2CCN(S(=O)(=O)c3ccc(OC)c([N+](=O)[O-])c3)CC2)cc1,-,-,-,-,-,0,-,-
CCOC(=O)c1cc(-c2ccc(/C=C3/C(=O)NC(=O)C(C#N)=C3C)o2)ccc1Cl,0,0,121.0,93.0,102.3,0,104.6,149.8
CC12CCC(C(=O)N(c3nccs3)C1=O)C2(C)C (stereo not given),-,-,-,-,-,0,-,-
Cn1c(CNC(=O)CNC(=O)c2cccc(Cl)c2)cc(=O)n(C)c1=O,-,0,0,-,-,-,-,-
O=C1NC(=S)SC1=Cc1ccccc1Cl,-,-,-,-,-,0,-,-
C/C(=N\Nc1ccc2nncn2n1)c1ccc(Br)s1,-,0,0,0,0,0,-,-
Cc1oc2cc(O)ccc2c(=O)c1-c1nncn1-c1ccccc1,0,0,109,0,0,0,119,139
CCOC(=O)C(Cc1ccnc2ccccc12)=NO,-,-,-,-,-,0,-,-
CC1=C(C#N)C(=O)OC(C)(C)C1,0,0,100,0,0,0,35,50
NC(=S)N/N=C/c1cccc(O)c1O,0,0,0,0,0,0,-,-
CN=c1scc(-c2cccs2)n1/N=C/c1ccc(O)c(O)c1O,0,0,53.0,0,107.5,0,68.4,55.5
SMILES,Bim-Mcl-1,T cell HTS,MCL1 BIM primary,Mcl1 Bid PPI,Mcl1 Noxa PPI,DSG3 Ab inh,Bcl-xL conf,MCL1 inh confirm
CN(CC(=O)Nc1sccc1C#N)C1CCCCC1,0,0,112,0,61,-,0,0
Cc1ccc(C(=O)N/N=C/c2ccc(-c3ccc(Br)cc3[N+](=O)[O-])o2)o1,-,0,62.4,-,-,-,0,0
O=C(NCCc1ccccc1C(F)(F)F)c1cc(COc2ccccc2)on1,-,-,-,-,-,0,-,-
CCCCN(C(=O)c1cccc(S(=O)(=O)N(CC)c2ccccc2)c1)c1c(N)n(CCCC)c(=O)[nH]c1=O,-,-,-,-,-,0,-,-
NC(=O)c1nsc(C(=O)N(Cc2ccco2)C(C(=O)NC2CCCC2)c2ccc(O)cc2)c1N (stereo not given),-,-,-,-,-,0,-,-
O=C(CNCc1ccccc1)Nc1ccc(F)cc1,0,0,42.7,0,0,-,0,0
CCN(Cc1nc(-c2cccc(C)c2)no1)C(=O)c1ccc2c(c1)OCO2,-,0,0,-,-,0,-,-
COc1ccc(/C=C2\CCc3c2nc2ccccc2c3C(=O)O)cc1OC,-,0,85.6,0,0,0,0,0
COc1ccc(C(=O)NCC(=O)N2CCCCC2)cc1OC,0,0,0,0,0,0,-,-
COc1ccc(CN2CC[C@H]3C=CCc4cccc(c43)C2)cc1,-,0,87,-,-,0,0,0
Cc1ccc(SCCNC(=O)/C=C/c2ccc(Cl)cc2)cc1,0,0,54,0,0,-,0,0
COc1cccc(/C=N/NC(=S)Nc2cccc(C(=O)O)c2)c1O,0,0,56,0,0,0,0,72
O=C1NC(=S)CN1c1ccccc1,-,0,79,0,0,0,0,0
N#Cc1c(=O)c2nc(NCc3ccccc3)ncc2n2ccccc12,0,0,53,0,0,0,32,43
CSc1nsc(/C=C/Nc2ccc(O)cc2C)c1C#N,0,0,49,0,55,0,43,0
Cc1ccc(C(=O)NCCc2nnc3ccc(SCC(=O)Nc4ccccc4F)nn23)cc1,-,0,0,-,-,0,-,-
CCOC(=O)c1cc2c(=O)n3ccccc3nc2n(Cc2ccco2)c1=NC(=O)c1ccc(OC)cc1OC,0,0,52,0,0,0,0,0
Cc1ccc(C)c(S(=O)(=O)C(C#N)c2nc3ccccc3nc2N2CCCC2)c1 (stereo not given),0,0,78,0,0,0,0,0
Nc1ncc(N=Nc2cc(C(=O)O)ccc2Cl)s1,-,0,44.9,0,66.9,0,36.1,82.1
COc1ccccc1CNCC(=O)Nc1ccc(N(C)C)cc1,-,0,86.2,-,-,0,61.4,60.8
COc1ccccc1NC(=S)NCc1ccc2c(c1)cc(C)n2C,0,0,0,0,0,-,-,-
Cc1ccc(-c2csc3ncn(CC#N)c(=O)c23)cc1C,-,0,58.8,-,-,0,0,40.9
CCCCC1=CC2=C(c3ccco3)C(=O)C(C)(OC(=O)c3ccc(OC)cc3)C(=O)C2=CN1C1CCCCC1 (stereo not given),-,0,52,0,0,0,41,59
O=C1Nc2ccccc2/C1=C\C(=O)c1ccccc1,-,0,0,-,-,0,-,-
COc1ccc(/C=C2\CCCc3c2nc2ccccc2c3C(=O)O)cc1OC,-,0,159.1,0,0,-,170.0,190.6
